Where “and” joins values, the source holds several entries; their conditions need not be identical. Identical values can stand only once.
System: U2OS
Test: Multiplex assay against U2OS
Type: toxicity, cell-based
Settings: human
How it was run: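 With compound added, live cells were imaged on a CQ1 microscope at 37°C and 5% CO2; staining with Hoechst33342, BioTracker Green Microtubule Cytoskeleton Dye, MitoTracker Red and Annexin V Alexa Fluor 680 had been done at seeding. The CellPathfinder machine-learning gating scheme split cells into Hoechst high-intensity objects or normal cells, normal cells into healthy, pyknosed or fragmented nuclei, and pyknosed cells into mitotic or apoptotic. The tubulin, mitochondrial-mass and membrane-permeability phenotypes are per cents of healthy-nucleus cells.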

[1] = 12 h, 1 µM, compound concentration 1 uM
[2] = 12 h, 10 µM, compound concentration 10 uM
[3] = 24 h, 1 µM, compound concentration 1 uM
[4] = 24 h, 10 µM, compound concentration 10 uM
[5] = 48 h, 1 µM, compound concentration 1 uM
[6] = 48 h, 10 µM, compound concentration 10 uM

Structure (SMILES): O=C(Nc1ccccc1Br)N[C@@H]1CCN(c2ccc(C(F)(F)F)cn2)C1 [SB-705498]
- Population Apoptotic (%) [1]: 38.89% and 33.33%
- Population Fragmented Nuclei (%) [1]: 1.94% and 6.43%
- Population Healthy Nuclei (%) [1]: 84.95% and 83.04%
- Population Hoechst High Intensity Objects (%) [1]: 0%
- Population Membrane Permeable-Phenotype (%) [1]: 1.14% and 2.82%
- Population Mitochondria Different-Phenotype (%) [1]: 0% and 3.52%
- Population Mitotic Cells (%) [1]: 61.11% and 66.67%
- Population Normal (%) [1]: 100%
- Population Pyknosed Nuclei (%) [1]: 13.11% and 10.53%
- Population Tubulin-Different-Phenotype (%) [1]: 0.86% and 0%
- Total Cell Count [1]: 412 and 171
- Population Apoptotic (%) [2]: 43.24% and 36.84%
- Population Fragmented Nuclei (%) [2]: 0.5% and 3.7%
- Population Healthy Nuclei (%) [2]: 90.35% and 82.22%
- Population Hoechst High Intensity Objects (%) [2]: 0%
- Population Membrane Permeable-Phenotype (%) [2]: 0.55% and 5.41%
- Population Mitochondria Different-Phenotype (%) [2]: 0% and 21.62%
- Population Mitotic Cells (%) [2]: 56.76% and 63.16%
- Population Normal (%) [2]: 100%
- Population Pyknosed Nuclei (%) [2]: 9.16% and 14.07%
- Population Tubulin-Different-Phenotype (%) [2]: 1.64% and 3.6%
- Total Cell Count [2]: 404 and 135
- Population Apoptotic (%) [3]: 45.28% and 27.59%
- Population Fragmented Nuclei (%) [3]: 2.03% and 4.69%
- Population Healthy Nuclei (%) [3]: 88.17% and 81.69%
- Population Hoechst High Intensity Objects (%) [3]: 0.18% and 0%
- Population Membrane Permeable-Phenotype (%) [3]: 0.21% and 2.87%
- Population Mitochondria Different-Phenotype (%) [3]: 0% and 10.34%
- Population Mitotic Cells (%) [3]: 54.72% and 72.41%
- Population Normal (%) [3]: 99.82% and 100%
- Population Pyknosed Nuclei (%) [3]: 9.8% and 13.62%
- Population Tubulin-Different-Phenotype (%) [3]: 0.84% and 0%
- Total Cell Count [3]: 542 and 213
- Population Apoptotic (%) [4]: 39.24% and 21.05%
- Population Fragmented Nuclei (%) [4]: 0.86% and 1.8%
- Population Healthy Nuclei (%) [4]: 85.49% and 86.83%
- Population Hoechst High Intensity Objects (%) [4]: 0%
- Population Membrane Permeable-Phenotype (%) [4]: 1.82% and 4.14%
- Population Mitotic Cells (%) [4]: 60.76% and 78.95%
- Population Normal (%) [4]: 100%
- Population Pyknosed Nuclei (%) [4]: 13.64% and 11.38%
- Population Tubulin-Different-Phenotype (%) [4]: 2.83% and 1.38%
- Population Apoptotic (%) [5]: 41.75% and 51.28%
- Population Fragmented Nuclei (%) [5]: 3.31% and 2.67%
- Population Healthy Nuclei (%) [5]: 86.67% and 86.93%
- Population Hoechst High Intensity Objects (%) [5]: 0%
- Population Membrane Permeable-Phenotype (%) [5]: 0.9% and 2.76%
- Population Mitochondria Different-Phenotype (%) [5]: 0% and 4.29%
- Population Mitotic Cells (%) [5]: 58.25% and 48.72%
- Population Normal (%) [5]: 100%
- Population Pyknosed Nuclei (%) [5]: 10.02% and 10.4%
- Population Tubulin-Different-Phenotype (%) [5]: 0.9% and 0.92%
- Total Cell Count [5]: 1028 and 375
- Population Apoptotic (%) [6]: 52.22% and 32.26%
- Population Fragmented Nuclei (%) [6]: 1.85% and 1.83%
- Population Healthy Nuclei (%) [6]: 89.37% and 86.81%
- Population Hoechst High Intensity Objects (%) [6]: 0.1% and 0%
- Population Membrane Permeable-Phenotype (%) [6]: 1.09% and 4.64%
- Population Mitochondria Different-Phenotype (%) [6]: 0.22% and 8.02%
- Population Mitotic Cells (%) [6]: 47.78% and 67.74%
- Population Normal (%) [6]: 99.9% and 100%
- Population Pyknosed Nuclei (%) [6]: 8.78% and 11.36%
- Population Tubulin-Different-Phenotype (%) [6]: 2.07% and 1.27%

Structure (SMILES): CCCC(CCC)C(=O)O [VALPROIC ACID]
- Population Apoptotic (%) [1]: 72% and 66%
- Population Fragmented Nuclei (%) [1]: 28% and 14%
- Population Healthy Nuclei (%) [1]: 63% and 77%
- Population Hoechst High Intensity Objects (%) [1]: 6% and 2%
- Population Membrane Permeable-Phenotype (%) [1]: 9% and 8%
- Population Mitochondria Different-Phenotype (%) [1]: 7% and 3%
- Population Mitotic Cells (%) [1]: 27% and 33%
- Population Normal (%) [1]: 93% and 97%
- Population Pyknosed Nuclei (%) [1]: 8%
- Population Tubulin-Different-Phenotype (%) [1]: 8% and 6%
- Population Apoptotic (%) [2]: 77% and 85%
- Population Fragmented Nuclei (%) [2]: 30% and 21%
- Population Healthy Nuclei (%) [2]: 66% and 70%
- Population Hoechst High Intensity Objects (%) [2]: 4% and 0%
- Population Membrane Permeable-Phenotype (%) [2]: 6% and 4%
- Population Mitochondria Different-Phenotype (%) [2]: 3% and 4%
- Population Mitotic Cells (%) [2]: 22% and 14%
- Population Normal (%) [2]: 95% and 100%
- Population Pyknosed Nuclei (%) [2]: 3% and 7%
- Population Tubulin-Different-Phenotype (%) [2]: 4%
- Population Apoptotic (%) [3]: 84% and 100%
- Population Fragmented Nuclei (%) [3]: 24% and 17%
- Population Healthy Nuclei (%) [3]: 66% and 74%
- Population Hoechst High Intensity Objects (%) [3]: 6% and 3%
- Population Membrane Permeable-Phenotype (%) [3]: 9%
- Population Mitochondria Different-Phenotype (%) [3]: 6% and 2%
- Population Mitotic Cells (%) [3]: 16% and 0%
- Population Normal (%) [3]: 93% and 96%
- Population Pyknosed Nuclei (%) [3]: 8%
- Population Tubulin-Different-Phenotype (%) [3]: 9% and 7%
- Population Apoptotic (%) [4]: 83% and 100%
- Population Fragmented Nuclei (%) [4]: 25% and 17%
- Population Healthy Nuclei (%) [4]: 71% and 78%
- Population Hoechst High Intensity Objects (%) [4]: 2% and 0%
- Population Membrane Permeable-Phenotype (%) [4]: 4% and 8%
- Population Mitochondria Different-Phenotype (%) [4]: 3% and 4%
- Population Mitotic Cells (%) [4]: 16% and 0%
- Population Normal (%) [4]: 97% and 100%
- Population Pyknosed Nuclei (%) [4]: 3% and 4%
- Population Tubulin-Different-Phenotype (%) [4]: 3% and 5%
- Population Apoptotic (%) [5]: 76% and 91%
- Population Fragmented Nuclei (%) [5]: 20% and 16%
- Population Healthy Nuclei (%) [5]: 69% and 72%
- Population Hoechst High Intensity Objects (%) [5]: 3%
- Population Membrane Permeable-Phenotype (%) [5]: 7% and 8%
- Population Mitochondria Different-Phenotype (%) [5]: 5%
- Population Mitotic Cells (%) [5]: 23% and 8%
- Population Normal (%) [5]: 96%
- Population Pyknosed Nuclei (%) [5]: 9% and 11%
- Population Tubulin-Different-Phenotype (%) [5]: 5% and 6%
- Population Apoptotic (%) [6]: 91% and 93%
- Population Fragmented Nuclei (%) [6]: 20%
- Population Healthy Nuclei (%) [6]: 71%
- Population Hoechst High Intensity Objects (%) [6]: 2% and 1%
- Population Membrane Permeable-Phenotype (%) [6]: 3% and 9%
- Population Mitochondria Different-Phenotype (%) [6]: 2%
- Population Mitotic Cells (%) [6]: 8% and 6%
- Population Normal (%) [6]: 97% and 98%
- Population Pyknosed Nuclei (%) [6]: 7%
- Population Tubulin-Different-Phenotype (%) [6]: 1% and 4%

From ChEMBL document CHEMBL5724801, “EUbOPEN Chemogenomics Library - Multiplex” (2024)
